In PubChem BioAssay AID651654 (Broad Institute, 2012):
Among all 360,000 compounds or so, about 740 (0.21%) were called active. This is one part of a sample in which actives are shown more often than they occur.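 The calls were made as follows: active = mean lysis activity across replicates of at least 80%, whatever share of replicates individually reach that level; inactive = mean lysis activity below 80%.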

Test: Cryptococcus neoformans cell lysis inducers, primary screen, AK release luminescence, single concentration (AID 651654)
Conditions: C. neoformans lysis, adenylate kinase release luminescence, 4 h; at 15 µM; hits give high values; normalised: neutral wells 0, clomiphene wells 100
Summary of the method: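 Material – Cryptococcus neoformans yeast cells · Quantity – 5 × 10^6 yeast cells/mL · Buffer or medium – YPD medium · Compound – single dose · Timing – 4 h static compound exposure, 37 °C, read 1 h post-reagent · Signal – adenylate kinase release luminescence · Read-out basis – lysis from increased AK signal · Benchmarks – Clomiphene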

SMILES	lysis activity
COc1ccc(S(=O)(=O)Nc2ccc3c(c2)C(=O)N([C@@H](C)CO)C[C@H](C)[C@@H](CN(C)C(=O)Nc2ccc4c(c2)OCO4)OCCCC[C@@H](C)O3)cc1	49.4% (inactive)
O=C(C[C@@H]1C[C@@H]2c3cc(NS(=O)(=O)c4ccc(F)cc4)ccc3O[C@@H]2[C@@H](CO)O1)N1CCOCC1	-1.76% (inactive)
CC(OC(=O)c1cc2ccccc2[nH]1)C(=O)N(C)c1ccccc1 (stereo not given)	-1.83% (inactive)
CN(C)C(=O)C[C@H]1CC[C@@H](NC(=O)C2CC2)[C@@H](CO)O1	-0.137% (inactive)
O=C(C[C@H]1CC[C@@H]2[C@H](COC[C@@H](O)CN2C(=O)Nc2ccc(Cl)cc2)O1)NC1Cc2ccccc2C1	-3.01% (inactive)
CCCNC(=O)N1[C@@H]2c3cccc(=O)n3C[C@H]1[C@H](CO)[C@H]2C(=O)NCC(F)(F)F	-3.09% (inactive)
O=C(C1CCC1)N1CCCCN2[C@H](CO)[C@H](c3ccc(-c4cccc(F)c4)cc3)[C@H]2C1	4.53% (inactive)
C[C@@H]1CCCCO[C@H](CN(C)C)[C@H](C)CN([C@@H](C)CO)C(=O)c2cc(NS(=O)(=O)c3cn(C)cn3)ccc2O1	-0.536% (inactive)
C[C@@H]1CN([C@@H](C)CO)C(=O)c2cc(NC(=O)Nc3ccc(F)cc3)ccc2O[C@H]1CN(C)CC1CCCCC1	-0.073% (inactive)
Cc1ccc(S(=O)(=O)N(C)C[C@@H]2Oc3ccc(NS(=O)(=O)c4c(C)noc4C)cc3CC(=O)N([C@H](C)CO)C[C@H]2C)cc1	1.73% (inactive)
C[C@H]1CN([C@@H](C)CO)C(=O)c2cccc(NC(=O)C3CCOCC3)c2O[C@@H]1CN(C)C	-5.09% (inactive)
COc1cccc(NC(=O)C[C@H]2CC[C@@H]3[C@@H](COc4ccc(NC(=O)C5CCOCC5)cc4C(=O)N3C)O2)c1	1.2% (inactive)
O=C(c1ccccc1)N1CC[C@H]2[C@H](CO)Nc3ccc(-c4ccc(F)cc4)cc3[C@H]21	21.5% (inactive)
CO[C@@H]1CN(C)C(=O)c2cc(NC(=O)c3ccno3)ccc2OC[C@@H](C)N(S(C)(=O)=O)C[C@@H]1C	0.04% (inactive)
Cc1ccc(S(=O)(=O)N[C@@H]2CC[C@H](CCNC(=O)C3CCOCC3)O[C@@H]2CO)cc1	-6.3% (inactive)
C[C@H](NC(=O)C[C@@H]1CC[C@@H](NC(=O)Cc2ccccn2)[C@@H](CO)O1)c1ccccc1	0.182% (inactive)
C[C@H](CO)N1C[C@H](C)[C@H](CN(C)S(C)(=O)=O)Oc2ccc(NC(=O)Nc3ccc(F)cc3)cc2C1=O	0.358% (inactive)
